Reference: ChEMBL document CHEMBL1125123, “Antimalarial activity of new water-soluble dihydroartemisinin derivatives. 3. Aromatic amine analogues” (J Med Chem, 1990)
Values after ≈ are worked out from the molar mass of the structure shown.

Assays:
Plasmodium falciparum [1] = experiment: Antimalarial activity against Plasmodium falciparum D6 Africa in human malaria; type: functional, organism-based
Procedure, shortened: (§1)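 Compounds dissolved in DMSO and 70% ethanol, then diluted in RPMI 1640 with 10% human plasma and tested over 1.56–100 × 10⁻⁹ M. Parasites at 0.5% parasitemia and 1% hematocrit were exposed to compound for 24 h before ³H-hypoxanthine was added. Uptake was read by scintillation counting, and IC50 was derived by nonlinear regression of concentration-response data.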

Plasmodium falciparum [2] = experiment: Antimalarial activity against Plasmodium falciparum W-2 Indochina in human malaria; type: functional, organism-based; procedure, shortened: as §1

Structure (SMILES)	IC50 (Plasmodium falciparum [1]) [ng/mL]	IC50 (Plasmodium falciparum [2]) [ng/mL]
C[C@@H]1CC[C@H]2[C@](C)(Br)[C@@H](Nc3ccccc3)O[C@@H]3O[C@@]4(C)CC[C@@H]1[C@]32OO4	3.42 (≈ 7.8 nM)	0.63 (≈ 1.44 nM)
C[C@@H]1CC[C@H]2[C@](C)(Br)[C@@H](Nc3nccs3)O[C@@H]3O[C@@]4(C)CC[C@@H]1[C@]32OO4	0.91 (≈ 2.04 nM)	0.21 (≈ 0.472 nM)
C[C@@H]1CC[C@H]2[C@](C)(Br)[C@@H](Nc3ccccn3)O[C@@H]3O[C@@]4(C)CC[C@@H]1[C@]32OO4	7.72 (≈ 17.6 nM)	1.19 (≈ 2.71 nM)
C[C@@H]1CC[C@H]2[C@](C)(Br)[C@@H](Nc3cccc(F)c3)O[C@@H]3O[C@@]4(C)CC[C@@H]1[C@]32OO4	0.16 (≈ 0.351 nM)	< 0.16
C[C@@H]1CC[C@H]2[C@](C)(Br)[C@@H](Nc3ncccn3)O[C@@H]3O[C@@]4(C)CC[C@@H]1[C@]32OO4	26 (≈ 59 nM)	5.56 (≈ 12.6 nM)
C[C@@H]1CC[C@H]2[C@@H](C)C(=O)O[C@@H]3O[C@@]4(C)CC[C@@H]1[C@]32OO4 [ARTEMISININ]	0.56 (≈ 1.98 nM)	
